Results published in BindingDB's records for doi:10.1021/jm00037a004 (Research Biochemicals International, 1994).

Molecular target: Sodium-dependent dopamine transporter (Rattus norvegicus, UniProt P23977)
Experiment: Binding affinity for dopamine transporters in rat brain tissue.
Procedure, shortened: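 Crude membrane fraction from rat corpus striatum homogenate. Nonspecific binding defined with 30 μM methylphenidate. Each agent tested at six concentrations in duplicate. Concentration-inhibition curves computer-fit for IC50 ± SEM, converted to Ki = IC50/(1 + [L/Kd]).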

Chain of Sodium-dependent dopamine transporter (P23977 whole entry): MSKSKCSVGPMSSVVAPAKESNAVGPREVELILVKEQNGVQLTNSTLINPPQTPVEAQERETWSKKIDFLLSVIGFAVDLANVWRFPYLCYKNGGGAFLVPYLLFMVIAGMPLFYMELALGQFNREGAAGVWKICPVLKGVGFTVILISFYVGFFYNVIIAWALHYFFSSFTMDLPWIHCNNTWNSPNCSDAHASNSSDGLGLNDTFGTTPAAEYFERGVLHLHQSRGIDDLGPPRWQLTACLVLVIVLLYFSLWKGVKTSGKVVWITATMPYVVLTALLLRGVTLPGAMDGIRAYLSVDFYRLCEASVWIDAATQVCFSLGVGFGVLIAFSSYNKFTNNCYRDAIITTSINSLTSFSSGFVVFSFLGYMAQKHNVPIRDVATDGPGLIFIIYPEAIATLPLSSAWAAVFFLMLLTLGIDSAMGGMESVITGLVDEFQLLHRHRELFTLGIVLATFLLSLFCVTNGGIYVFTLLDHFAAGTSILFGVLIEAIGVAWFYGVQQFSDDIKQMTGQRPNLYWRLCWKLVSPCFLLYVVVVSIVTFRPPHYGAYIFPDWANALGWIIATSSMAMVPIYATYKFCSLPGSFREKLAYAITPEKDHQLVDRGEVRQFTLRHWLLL

| Compound | Ki |
| --- | --- |
| COC(=O)[C@H]1C(c2cc[c]([Sn]([CH3])([CH3])[CH3])cc2)C[C@H]2CCC1N2CCCF (stereo partly drawn) [(2S,5R)-8-(3-Fluoro-propyl)-3-(4-trimethylstannanyl-phenyl)-8-aza-bicyclo[3.2.1]octane-2-carboxylic acid methyl ester] | > 10 µM |
| CC(C)OC(=O)[C@H]1C(c2cc[c]([Sn]([CH3])([CH3])[CH3])cc2)C[C@H]2CCC1N2CCF (stereo partly drawn) [(2S,5R)-8-(2-Fluoro-ethyl)-3-(4-trimethylstannanyl-phenyl)-8-aza-bicyclo[3.2.1]octane-2-carboxylic acid isopropyl ester] | 1.15 µM |
| COC(=O)[C@H]1C(c2cc[c]([Sn]([CH3])([CH3])[CH3])cc2)C[C@H]2CCC1N2CCF (stereo partly drawn) [(2S,5R)-8-(2-Fluoro-ethyl)-3-(4-trimethylstannanyl-phenyl)-8-aza-bicyclo[3.2.1]octane-2-carboxylic acid methyl ester] | > 10 µM |
| CC(C)OC(=O)[C@H]1C(c2cc[c]([Sn]([CH3])([CH3])[CH3])cc2)C[C@H]2CCC1N2CCCF (stereo partly drawn) [(2S,5R)-8-(3-Fluoro-propyl)-3-(4-trimethylstannanyl-phenyl)-8-aza-bicyclo[3.2.1]octane-2-carboxylic acid isopropyl ester] | > 10 µM |
